In the library only some 6% were active in any assay of this set; here they are far more common.
EphB4 ephrin blk = antagonists of human EphB4-ephrin-B2 interaction; hit rate 0.15% among 97,000; EphB4 LBD / TNYL-RAW-Alexa532 peptide, fluorescence polarization; AID 720; P54760; inhibition, % at 7 µM;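 active = inhibition above the screen-wide mean inhibition plus 3 SD, cut at about 15% in these data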
Target sequence (P54760 whole entry, looked up, the tested form may be a part): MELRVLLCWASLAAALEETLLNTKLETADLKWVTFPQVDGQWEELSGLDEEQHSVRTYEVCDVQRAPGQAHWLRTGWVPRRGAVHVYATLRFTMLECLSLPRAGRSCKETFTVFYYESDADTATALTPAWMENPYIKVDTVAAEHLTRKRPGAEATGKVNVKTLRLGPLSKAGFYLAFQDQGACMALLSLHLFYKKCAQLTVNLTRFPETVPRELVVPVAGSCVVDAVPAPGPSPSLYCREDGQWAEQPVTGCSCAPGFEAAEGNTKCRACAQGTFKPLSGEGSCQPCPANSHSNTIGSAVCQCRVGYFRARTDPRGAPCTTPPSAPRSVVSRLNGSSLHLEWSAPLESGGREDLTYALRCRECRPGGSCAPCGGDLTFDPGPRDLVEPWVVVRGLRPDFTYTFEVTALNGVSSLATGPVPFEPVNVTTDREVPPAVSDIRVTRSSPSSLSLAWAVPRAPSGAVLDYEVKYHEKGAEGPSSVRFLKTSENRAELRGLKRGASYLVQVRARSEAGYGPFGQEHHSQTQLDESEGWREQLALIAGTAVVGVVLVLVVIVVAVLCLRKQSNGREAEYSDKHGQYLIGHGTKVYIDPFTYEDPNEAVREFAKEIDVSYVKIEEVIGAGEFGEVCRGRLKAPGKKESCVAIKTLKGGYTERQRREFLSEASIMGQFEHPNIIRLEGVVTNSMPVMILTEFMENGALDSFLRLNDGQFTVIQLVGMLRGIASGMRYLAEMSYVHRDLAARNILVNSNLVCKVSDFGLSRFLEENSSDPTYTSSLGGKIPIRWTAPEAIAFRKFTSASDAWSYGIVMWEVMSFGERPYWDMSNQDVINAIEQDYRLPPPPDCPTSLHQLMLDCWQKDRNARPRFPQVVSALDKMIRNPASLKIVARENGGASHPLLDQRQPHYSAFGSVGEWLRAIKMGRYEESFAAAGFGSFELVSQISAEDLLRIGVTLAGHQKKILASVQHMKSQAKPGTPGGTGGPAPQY
Ecoli tolC = growth inhibitors of E. coli BW25113 tolC mutant; OD615; growth inhibition, % at 10 µM (by protocol); hit rate 2.2% among 65,000;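 active = growth inhibition at or above a cutoff equal to the mean over every tested compound plus 3 SD, cut at about 60% in these data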;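 note: growth measured after 20 h incubation at 37 °C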
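Material: E. coli BW25113 ΔtolC::kan, tolC deletion mutant strain. Measure: percent growth inhibition. Schedule: 37 °C, 20 h exposure. Doses: single-point testing at 10 µM. Signal: A615 absorbance measurement. Buffer or medium: kanamycin-containing LB broth (50 µg/mL).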
PostGolgi yeast = growth inhibition of a yeast mutant, post-Golgi transport screen. hit rate 0.9% among 98,000. post-Golgi transport phenotypic cell assay. inhibition, % at 10 µM. AID 739;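 note: yeast cells grown in 1536-well plates; yeast grown about 18 h at 30C before absorbance read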
Ecoli WT expand = growth inhibitors of E. coli BW25113 wild type; OD600 absorbance; growth inhibition, % at 100 µM; hit rate 0.15% among 98,000;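 active = growth inhibition above about 50% at one test dose, limit read from the data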;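 note: growth measured after 20 h incubation at 37 °C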
PostGolgi ctrl = yeast control strain growth, post-Golgi counter-screen; efflux-deficient yeast background strain, growth absorbance A615, 16 h; inhibition, % at 10 µM; hit rate 5% among 98,000
Each line names hits and unclear results; the compound was inactive in the other large screens. Cut-off read from the data, not from the text of the source, unless noted: active = inhibition above about 30%; inactive = the rest.

O=C(Nc1ccc(OC(F)F)cc1)Nc1cccc(C(F)(F)F)c1	PostGolgi yeast 78.6, PostGolgi ctrl 64.0 (no result: Ecoli tolC)
CCc1ccc2c(CN3CCc4ccccc43)cc(=O)oc2c1	none
COc1ccc(/C=N/NC(=O)c2nc(-c3ccccc3)cc(-c3ccccc3)n2)cc1OC	PostGolgi ctrl 32.4 (no result: Ecoli tolC)
Cc1ccc(SCC(=O)Nc2cccc(-c3nnc(-c4ccco4)o3)c2)cc1	none (no result: Ecoli tolC)
Cc1cccc(C)c1OC(=O)CN(c1ccc(Cl)cc1)S(C)(=O)=O	none (no result: Ecoli tolC)
Cc1ccc(-c2ccc(/C=N/NC(=O)CN3CCCC3)o2)cc1Cl	none (no result: Ecoli tolC)
O=C(CN1C(=O)NC2(CCCC2)C1=O)NCCC1=CCCCC1	EphB4 ephrin blk 15.9 (no result: Ecoli tolC)
CC(NC(=O)c1cccnc1)c1ccc2c(c1)OCO2 (centres undefined)	none
COc1cccc(-c2nc(N3CCCCC3C)c3ccccc3n2)c1O (centres undefined)	PostGolgi ctrl 75.2
CCOC(=O)c1ccc(NC(=O)CCC(=O)OC)cc1	PostGolgi ctrl 30.4
Cc1ccc(/C=N/n2cnnc2)s1	none (no result: Ecoli tolC)
CCN(CC)S(=O)(=O)c1cc(Br)c(C)cc1OC	PostGolgi ctrl 33.3
OC(COc1ccc(C2C=CCC2)cc1)CN1CCCCC1 (centres undefined)	none
CCOC(=O)c1nnc(-c2ccccc2)nc1NCc1ccc(Cl)cc1	PostGolgi ctrl 39 (no result: Ecoli tolC)
O=C(Cc1ccccc1)NCCn1ccc2ccccc21	none (no result: EphB4 ephrin blk)
Cc1onc(-c2ccccc2)c1-c1nc2ccccc2c(=O)o1	PostGolgi ctrl 32.3 (no result: Ecoli tolC)
CCOC(=O)N1CCC(NC(=O)C2CCN(c3ccc(N4CCOCC4)nn3)CC2)CC1	PostGolgi ctrl 36
O=C(C1CCCCC1)N1CCC(c2nc3ccccc3[nH]2)CC1	none
Cc1ccc(OCc2nc(C#N)c(N3CCN(Cc4ccccc4)CC3)o2)cc1	Ecoli tolC 64
N#Cc1ccccc1NCc1ccccc1	PostGolgi ctrl 32
COc1ccc2nc(SCC(=O)N3CCN(c4ccccc4F)CC3)c(C#N)cc2c1	none (no result: Ecoli tolC, PostGolgi yeast, Ecoli WT expand, PostGolgi ctrl)
CCC(=O)N(Cc1cc2c(C)ccc(C)c2[nH]c1=O)C1CCCCC1	PostGolgi ctrl 31
O=C(O)c1ccccc1N/N=C\c1ccnc2ccccc12	PostGolgi ctrl 31 (no result: Ecoli tolC)
COc1cc2c(C(=O)N3CCN(c4cccc(Cl)c4)CC3)cn(CC(C)C)c(=O)c2cc1OC	none (no result: Ecoli tolC)
C=CCn1c2ccccc2c2nnc(SCN3C(=O)c4ccccc4C3=O)nc21	PostGolgi yeast 39
COc1ccc(-c2nnc3n2N=C(c2ccccc2)CS3)cc1OC	none (no result: EphB4 ephrin blk, PostGolgi yeast, Ecoli WT expand, PostGolgi ctrl)
Nc1c(-c2ccccc2)nc(Cl)nc1-c1ccccc1	none (no result: Ecoli tolC)
O=c1c(-c2nnc(SCc3ccc(Cl)c(Cl)c3)o2)cccn1Cc1ccccc1	PostGolgi ctrl 54 (no result: Ecoli tolC)
O=C(Nc1ccccc1)c1nnsc1S(=O)c1ccc(Cl)cc1 (centres undefined)	PostGolgi yeast 105, PostGolgi ctrl 102 (no result: Ecoli tolC)
COc1ccc(-c2ccc(SCC(=O)N3CCCC3)nn2)cc1OC	none
Cc1cc(NCCCn2ccnc2)n2ncc(-c3ccc(Cl)cc3)c2n1	PostGolgi ctrl 47.4 (no result: Ecoli tolC)
CC(=O)c1ccc(C(=O)Nc2nnc(-c3ccc(Cl)cc3)o2)cc1	Ecoli tolC 100 (no result: EphB4 ephrin blk, PostGolgi yeast, Ecoli WT expand, PostGolgi ctrl)
COCCOc1ccc(C(F)(F)F)cc1Nc1nc2ccccc2o1	PostGolgi ctrl 54.1 (no result: EphB4 ephrin blk)
O=S(=O)(c1cccc(-c2csc(-c3cccnc3)n2)c1)N1CCCCC1	PostGolgi ctrl 32
N=c1c2c(n(Cc3ccc(Cl)c(Cl)c3)c3c1CCC3)CCCC2	Ecoli tolC 100.0
CCOC(=O)c1oc2ccccc2c1NC(=O)c1ccccc1OC	PostGolgi ctrl 69.8
O=S(=O)(c1ccccc1)c1nc(-c2ccccc2)oc1N1CCCCC1	none (no result: Ecoli tolC)
COc1ccc(C2CCCN2C(=O)c2cccs2)cc1 (centres undefined)	none
O=C(c1ccccc1)c1cccc(NC(=O)C2CC2)c1	none (no result: Ecoli tolC)
COc1ccc(/C=C\C(=O)c2c(O)ccc3c(C)cc(=O)oc23)cc1OC	none (no result: Ecoli tolC)
CCC(Oc1ccccc1)C(=O)Nc1nnc(C(F)(F)F)s1 (centres undefined)	Ecoli tolC 87.5, PostGolgi ctrl 48.2
COCCCNC(=O)c1cccn2c(=O)c3cc4ccccc4cc3nc12	PostGolgi ctrl 70 (no result: Ecoli tolC)
COc1ccc(Cl)cc1NC(=O)c1cnc2sccn2c1=O	none (no result: EphB4 ephrin blk)
CCOC(=O)C(C)Oc1ccc2c(C)cc(=O)oc2c1C(C)=O (centres undefined)	PostGolgi yeast 33
CCOC(=O)C1CCN(C(=O)C2CCN(S(=O)(=O)c3cccc4cccnc34)CC2)CC1	PostGolgi ctrl 32
Cc1ccc(OCC(O)CN2CCN(Cc3ccc4c(c3)OCO4)CC2)c(C)c1 (centres undefined)	PostGolgi yeast 100
CSCc1cc(N2CCOCC2)nc(SCc2ccc(Cl)c(Cl)c2)n1	none (no result: Ecoli tolC)
c1ccc(CN2c3ccccc3-c3nc4ccccc4n3C2c2ccccn2)cc1 (centres undefined)	PostGolgi ctrl 43 (no result: Ecoli tolC)
Cc1cc(C)c2c(=O)[nH]c(=O)n(Cc3ccccc3)c2n1	PostGolgi ctrl 43
COc1ccccc1NC(=O)CN1CCN(CC(=O)Nc2ccccc2F)CC1	none (no result: EphB4 ephrin blk, PostGolgi yeast, Ecoli WT expand, PostGolgi ctrl)
N#Cc1nc(COc2ccccc2)oc1N1CCC(Cc2ccccc2)CC1	PostGolgi ctrl 40
COC(CNC(=O)c1cc(C)nn1-c1ccccc1)OC	none (no result: Ecoli tolC)
Cn1c(=O)c2c(nc(NCCCN3CCOCC3)n2Cc2ccc(Cl)cc2)n(C)c1=O	none (no result: PostGolgi yeast, Ecoli WT expand, PostGolgi ctrl)
CCN1CCCC1CN=Cc1c(O)n(-c2ccccc2)c(=O)c2ccccc12 (centres undefined)	none
S=C(Nc1ccccc1)Nc1ccc(OCc2ccc(Cl)cc2Cl)cc1	none (no result: Ecoli tolC)
Cc1c(NC(=S)NC(=O)Cc2ccccc2)cccc1C(=O)O	none (no result: Ecoli tolC)
Cc1ccc(C(c2nnnn2CCc2ccccc2)N2CCSCC2)cc1 (centres undefined)	Ecoli tolC 64 (no result: PostGolgi yeast)
O=C(c1ccco1)N1CCN(S(=O)(=O)Cc2ccc(Cl)cc2)CC1	none
Cc1cnc(-c2nnc(N(C)C(=O)c3ccncc3)s2)cn1	none (no result: EphB4 ephrin blk, PostGolgi yeast, Ecoli WT expand, PostGolgi ctrl)
Cc1cn(C(=O)c2ccccc2)c(=S)n1-c1ccc(Br)cc1	none (no result: Ecoli tolC, PostGolgi yeast, Ecoli WT expand, PostGolgi ctrl)
COc1ccc(-c2cn3c(C)c(C(=O)N4CCN(c5ccc(OC)cc5)CC4)sc3n2)cc1	none (no result: EphB4 ephrin blk, PostGolgi yeast, Ecoli WT expand, PostGolgi ctrl)
CCOC(=O)c1c(NC(=O)c2c(Br)cnn2C)c(C#N)nn1-c1ccccc1	PostGolgi ctrl 41 (no result: Ecoli tolC)
CN(c1ccccc1)S(=O)(=O)c1ccc(C(=O)Nc2nnc(-c3ccc(F)cc3)o2)cc1	Ecoli tolC 100
CN1CCN(CC#CCn2c3ccccc3c3ccccc32)CC1	none
COc1ccc(/C=N/NC(N)=S)cc1OC(=O)c1cccc2ccccc12	PostGolgi ctrl 65.0 (no result: Ecoli tolC)
Oc1ccc(CN2CCc3ccccc3C2)c2cccnc12	Ecoli WT expand 62 (no result: Ecoli tolC)
CC(C)CNS(=O)(=O)c1ccc(OCC(=O)NCC2CCCO2)c(Cl)c1 (centres undefined)	none (no result: Ecoli tolC, PostGolgi yeast, Ecoli WT expand, PostGolgi ctrl)
CCOC(=O)CCN(Cc1sccc1C)S(=O)(=O)c1ccc(F)cc1	none (no result: Ecoli tolC)
COc1ccc(Cl)cc1C(=O)N(Cc1nc(-c2cccc(C)c2)no1)C(C)C	PostGolgi ctrl 37

Source: PubChem BioAssay
